A selection: hits, their analogues and other compounds. The true share with any hit is near 3.5%.
MrgX1 allo act: allosterically activates human MrgX1 receptor signaling. Q96LB2. MrgX1-HEK293, Fluo-4 calcium flux, FDSS; hits give high values. AID 588675. 310,000 compounds, 0.63% hits. B-score at 10 µM;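 active means plate-corrected calcium response at least 3 library SD above typical, normal starting fluorescence, not activating the receptor alone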;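 further: compound read alongside a low EC10 to EC30 dose of BAM8-22 agonist; peak minus trough fluorescence over baseline measured at the second addition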
Target sequence (Q96LB2 whole entry, looked up): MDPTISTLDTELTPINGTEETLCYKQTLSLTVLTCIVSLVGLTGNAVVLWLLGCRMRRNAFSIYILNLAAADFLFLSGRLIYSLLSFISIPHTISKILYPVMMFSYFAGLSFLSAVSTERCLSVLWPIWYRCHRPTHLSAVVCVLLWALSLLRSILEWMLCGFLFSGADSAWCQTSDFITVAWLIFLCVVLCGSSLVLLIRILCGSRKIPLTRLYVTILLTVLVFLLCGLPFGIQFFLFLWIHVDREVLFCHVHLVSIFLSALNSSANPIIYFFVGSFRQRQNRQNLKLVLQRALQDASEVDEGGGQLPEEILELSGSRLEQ
RGS4 act: potentiators or activators of RGS4 | B-score at 10 µM | 310,000 compounds, 0.92% hits | HEK293 M3R/inducible RGS4, carbachol calcium flux Fluo4; hits give low values;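 active means B-score of the integrated calcium signal more than 4 SD below the library mean, with starting fluorescence not abnormally high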;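 further: negative B-score means reduced calcium response which marks RGS4 activation or potentiation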
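Test system: HEK293 cells with stable M3R and inducible RGS4; also added: carbachol at ECmax as muscarinic agonist stimulus; schedule: dye loading 30 min 37 °C, buffer rest 30 min RT; technique: kinetic calcium fluorescence imaging with Fluo4-AM dye, 2 µM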
MrgX1 antag: antagonists of human MrgX1 receptor | MRGX1-HEK293 calcium flux, Fluo-4, BAM8-22 antagonism; hits give low values | Q96LB2 | 310,000 compounds, 1.3% hits | B-score at 10 µM | AID 588676;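 active means calcium-response B-score plate-corrected more than 3 library SD below zero, starting fluorescence within 5 deviations, no agonist response on first addition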;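 further: peak minus trough fluorescence over baseline after final BAM8-22 challenge near maximal dose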
RGS4 inh: inhibitors of human RGS4; HEK293 M3R/RGS4 inducible, Fluo-4 calcium flux; hits give high values; triggered by carbachol at its EC20; B-score at 10 µM; AID 463165; 310,000 compounds, 0.45% hits; P49798;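 active means B-score, a plate-corrected calcium signal, over three deviations above library mean, with baseline fluorescence within five deviations of library mean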;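 further: RGS4 expression induced by doxycycline in cells with stable M3 receptor; B-score is computed from the integrated fluorescence ratio over baseline after carbachol; higher B-score means a larger calcium signal and so more RGS4 inhibition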
Target sequence (P49798 whole entry, looked up): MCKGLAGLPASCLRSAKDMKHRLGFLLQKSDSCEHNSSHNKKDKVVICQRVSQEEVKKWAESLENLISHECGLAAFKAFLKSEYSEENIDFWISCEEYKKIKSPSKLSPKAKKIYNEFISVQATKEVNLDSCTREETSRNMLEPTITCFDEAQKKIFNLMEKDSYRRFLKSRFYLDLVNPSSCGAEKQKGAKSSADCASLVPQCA
MrgX1 ag: human MrgX1 receptor agonism, primary screen | Q96LB2 | MrgX1-HEK293 cells, Fluo-4 calcium fluorescence, agonist mode; hits give high values | B-score at 10 µM | 310,000 compounds, 0.44% hits | AID 588627;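 active means calcium response B-score plate-corrected fluorescence ratio at least 3 library SD, with starting fluorescence B-score inside 5 SD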
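Test system: Stable human MrgX1 HEK293 cell line | Schedule: Overnight plating before 1 h dye loading | Read-out basis: Baseline-normalised fluorescence change ratio, B-scored | Detection: Kinetic calcium dye fluorescence, Fluo-4 NW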
MrgX1 antag conf: confirmation of human MrgX1 receptor antagonists; MrgX1-HEK293, BAM8-22 calcium flux, Fluo-4; hits give low values; remaining BAM8-22 calcium response % of control (hits give low values), % at 10 µM; shares compounds with MrgX1 antag; AID 602420; 2,300 compounds, 19% hits;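 active means remaining agonist calcium response no higher than 100% minus 3 SD of agonist-only control wells, with starting fluorescence near control levels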;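 further: agonist BAM8-22 given at a near maximal EC90 to ECmax level; peak minus minimum fluorescence divided by baseline after agonist addition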
HEK293 Ca flux: counter-screen for MrgX1 antagonists: effect in parental HEK293 cells | fluorescence ratio F(max-min)/F0 at 10 µM | Fluo-4 calcium fluorescence, FDSS | AID 624111 | shares compounds with MrgX1 antag | 4,000 compounds, 2% hits;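 active means duplicate-averaged calcium fluorescence ratio at least three times the standard deviation of buffer wells, a nonspecific response in parental cells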
HEK293 Ca counter: MrgX1 allosteric activator counter-screen hit in parental HEK293 cells | 4,000 compounds, 0.4% hits | parental HEK293 calcium flux, Fluo-4 fluorescence ratio; hits give high values | fluorescence ratio F(max-min)/F0 at 10 µM | shares compounds with MrgX1 antag;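 active means calcium fluorescence ratio, averaged over duplicates, at least 3 SD of the buffer-well ratio, meaning a nonspecific response in receptor-free cells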;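 further: untransfected parental HEK293 lacking MrgX1 used as counterscreen for MrgX1 allosteric activators; fluorescence change taken during the second addition on a kinetic imager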
HEK293 Ca cntr2: counter-screen for MrgX1 activators: effect in parental HEK293 cells; shares compounds with MrgX1 antag; Fluo-4 calcium fluorescence (FDSS); hits give high values; fluorescence ratio F(max-min)/F0 at 10 µM; 4,000 compounds, 8.7% hits; AID 624115;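 active means calcium fluorescence ratio at least three times the spread of buffer wells, meaning a non-specific response in parental cells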
Large screens that a line does not name were inactive (follow-up assays come after a bar, where shown).

Cc1csc(N(C(=O)Cc2ccccc2F)c2ccccc2)n1	none
Cc1c(S(=O)(=O)N2CCN(c3ccc(F)cc3)CC2)c(=O)n(C)c(=O)n1C	none
Cc1cc(C(=O)NC(C)c2ccc3c(c2)OCO3)cs1 (stereo not given)	MrgX1 antag -4.6 | MrgX1 antag conf inactive | HEK293 Ca flux inactive | HEK293 Ca counter inactive | HEK293 Ca cntr2 inactive
CCCCC(O)(c1ccc(CC)cc1)C(CN1CCOCC1)c1ccccc1 (stereo not given)	none
COc1cc(OC)c(OC)cc1NC(=O)CC1COc2ccccc2O1 (stereo not given)	none
COc1cc(NC(=O)C2CSC3(C)CCC(=O)N23)c(OC)cc1Cl (stereo not given)	MrgX1 antag -7.8 | MrgX1 antag conf 83% | HEK293 Ca flux inactive | HEK293 Ca counter inactive | HEK293 Ca cntr2 inactive
COC(=O)c1ccc(C)c(NC(=O)CCNC(=O)c2ccc([N+](=O)[O-])cc2)c1	none
Cc1ccc(CNC(=S)NC2CCC(C(C)(C)C)CC2)cc1 (stereo not given)	MrgX1 antag -6.3 | MrgX1 antag conf 63% | HEK293 Ca flux inactive | HEK293 Ca counter inactive | HEK293 Ca cntr2 inactive
N#CC1=C(N)Oc2cc(O)c(Cl)cc2C1c1ccccc1F (stereo not given)	none
CSCCC(C(=O)OCC(=O)c1ccc(C)c(C)c1)N1C(=O)c2cc(Cl)c(Cl)cc2C1=O (stereo not given)	MrgX1 antag -5.2 | MrgX1 antag conf inactive | HEK293 Ca flux inactive | HEK293 Ca counter inactive | HEK293 Ca cntr2 inactive
Cc1ccc(S(=O)(=O)NCCC(=O)N2CCCCCCC2)cc1C	MrgX1 antag -4.7 | MrgX1 antag conf inactive | HEK293 Ca flux inactive | HEK293 Ca counter inactive | HEK293 Ca cntr2 inactive
CC(C)[C@H](NC(=O)Nc1ccc(Oc2ccccc2)cc1)C(=O)O	none
COc1ccc(-c2csc(NC(=O)c3cccc(S(=O)(=O)N4CCN(C)CC4)c3)n2)cc1	MrgX1 antag -5.8 | MrgX1 antag conf inactive | HEK293 Ca flux inactive | HEK293 Ca counter inactive | HEK293 Ca cntr2 inactive
CS(=O)(=O)N(CCc1ccccc1)CC(=O)NCC1CCCO1 (stereo not given)	MrgX1 antag -6.73 | MrgX1 antag conf inactive | HEK293 Ca flux inactive | HEK293 Ca counter inactive | HEK293 Ca cntr2 inactive
C=CCNC(=O)c1onc(CSc2ccc(F)c(F)c2)c1C(=O)NCC=C	none
O=[N+]([O-])c1cc2oc3c(c2c(C=NCc2ccccc2)c1O)CCCC3	none
Cc1ccccc1OC(C)C(=O)NCc1cccnc1 (stereo not given)	none
COC(=O)[C@@H](NC(=O)c1ccc2c(c1)S(=O)(=O)c1ccccc1C2=O)C(C)C	MrgX1 antag -4.7 | MrgX1 antag conf inactive | HEK293 Ca flux inactive | HEK293 Ca counter inactive | HEK293 Ca cntr2 inactive
CCCCC(=O)NC(NC(=S)N1CCCCCC1)C(Cl)(Cl)Cl (stereo not given)	none
O=C(c1cc(COc2ccc(F)cc2Cl)on1)N1CC[C@@H]2CCCC[C@H]2C1	none
CCCCC(CC(O)COCCC)c1n[nH]c(=S)n1-c1ccccc1 (stereo not given)	none
CCn1c(SCC(=O)Nc2cccc(C)n2)nc2c1c(=O)n(C)c(=O)n2C	MrgX1 antag -5.92 | MrgX1 antag conf inactive | HEK293 Ca flux inactive | HEK293 Ca counter inactive | HEK293 Ca cntr2 inactive
COc1ccc(OCC(=O)N2CCCC(CO)(CCOc3ccccc3)C2)cc1 (stereo not given)	none
Cc1ccc(S(=O)(=O)c2ccc(Cl)cc2)cc1S(=O)(=O)NC(C)C(=O)O (stereo not given)	none
CCC(Sc1nc2c(cnn2-c2ccccc2)c(=O)[nH]1)C(=O)OC (stereo not given)	MrgX1 antag -5.2 | MrgX1 antag conf 82% | HEK293 Ca flux inactive | HEK293 Ca counter inactive | HEK293 Ca cntr2 inactive
C=CCOC(=O)C1=C[C@H](c2ccc(Br)cc2)C[C@H](OCc2ccc(CO)cc2)O1	none
CCc1ccccc1NC(=O)[C@@H]1CCC(=O)N1C1OC(=O)c2ccccc21 (stereo not given in full)	MrgX1 antag -8.13 | MrgX1 antag conf 84.9% | HEK293 Ca flux inactive | HEK293 Ca counter inactive | HEK293 Ca cntr2 inactive
Cc1cccc2cc3c(N)c(C#N)sc3nc12	none
CC(C)Cc1cc(CN2CCC(CO)(Cc3cccc(C(F)(F)F)c3)CC2)[nH]n1	none
O=C1C(=O)N(Cc2cccnc2)C(c2ccccn2)/C1=C(/O)c1ccc(F)cc1 (stereo not given)	MrgX1 antag -5.13 | MrgX1 antag conf inactive | HEK293 Ca flux inactive | HEK293 Ca counter inactive | HEK293 Ca cntr2 inactive
O=C(NCCCNC(=O)c1ccco1)c1ccc(F)cc1	none
Cc1ccc(C)c2nc3sc(C(=O)N4CCCc5ccccc54)c(N)c3cc12	RGS4 act -7, MrgX1 antag -5.4 | MrgX1 antag conf inactive | HEK293 Ca flux inactive | HEK293 Ca counter inactive | HEK293 Ca cntr2 51
CC(=O)Nc1ccc(NC(=O)CCc2nc3sc4c(c3c(=O)[nH]2)CCCC4)cc1	MrgX1 antag -4.6 | MrgX1 antag conf inactive | HEK293 Ca flux inactive | HEK293 Ca counter inactive | HEK293 Ca cntr2 inactive
O=C(NC1CCCCC1)c1ccc(CS(=O)(=O)c2ccc(Cl)cc2)o1	none
Cc1nc(N2CCN(c3ccc(Cl)cc3)CC2)[nH]c(=O)c1C	none
COc1cc(CN(C)C(C)C(=O)Nc2ccc([N+](=O)[O-])cc2Cl)ccc1OC(F)F (stereo not given)	MrgX1 antag -21 | MrgX1 antag conf inactive | HEK293 Ca flux inactive | HEK293 Ca counter inactive | HEK293 Ca cntr2 inactive
COC(=O)/C=C1\NCCNC1=O	none
Cc1occc1C(=O)Nc1cnn(CCCC(=O)O)c1	MrgX1 antag -4.9 | MrgX1 antag conf inactive | HEK293 Ca flux inactive | HEK293 Ca counter inactive | HEK293 Ca cntr2 inactive
CN(C)CCNC(=O)CCn1nc(-c2ccc(Cl)cc2)ccc1=O	none
O=c1cc2c(nn1Cc1ccccc1Cl)-c1ccccc1CC2	none
Cc1cccc(NC(=O)CC2CCC2)c1	MrgX1 antag -5.8 | MrgX1 antag conf inactive | HEK293 Ca flux inactive | HEK293 Ca counter inactive | HEK293 Ca cntr2 inactive
CCOC(=O)C1=C(O)/C(=C\c2sccc2C)N=C1C	MrgX1 antag -5.2 | MrgX1 antag conf inactive | HEK293 Ca flux inactive | HEK293 Ca counter inactive | HEK293 Ca cntr2 inactive

Screening results from PubChem BioAssay.
